Experimental data taken from ChEMBL document CHEMBL2331279, “Rational design and synthesis of 4-substituted 2-pyridin-2-ylamides with inhibitory effects on SH2 domain-containing inositol 5'-phosphatase 2 (SHIP2)” (Eur J Med Chem, 2013).

What was measured:
[1] = target: T1, Phosphatidylinositol 3,4,5-trisphosphate 5-phosphatase 2 (Rattus norvegicus) (UniProt Q9WVR3); assay: Inhibition of SHIP2 in TNF alpha-treated Sprague-Dawley rat cortical neuron assessed as potentiation of insulin-stimulated Akt phosphorylation at Thr308 at 10 uM treated for 15 mins after TNF alpha challenge for 3 days and prior to insulin stimulation measured after 5 mins by Western blot analysis relative to untreated control
T1 sequence (whole entry): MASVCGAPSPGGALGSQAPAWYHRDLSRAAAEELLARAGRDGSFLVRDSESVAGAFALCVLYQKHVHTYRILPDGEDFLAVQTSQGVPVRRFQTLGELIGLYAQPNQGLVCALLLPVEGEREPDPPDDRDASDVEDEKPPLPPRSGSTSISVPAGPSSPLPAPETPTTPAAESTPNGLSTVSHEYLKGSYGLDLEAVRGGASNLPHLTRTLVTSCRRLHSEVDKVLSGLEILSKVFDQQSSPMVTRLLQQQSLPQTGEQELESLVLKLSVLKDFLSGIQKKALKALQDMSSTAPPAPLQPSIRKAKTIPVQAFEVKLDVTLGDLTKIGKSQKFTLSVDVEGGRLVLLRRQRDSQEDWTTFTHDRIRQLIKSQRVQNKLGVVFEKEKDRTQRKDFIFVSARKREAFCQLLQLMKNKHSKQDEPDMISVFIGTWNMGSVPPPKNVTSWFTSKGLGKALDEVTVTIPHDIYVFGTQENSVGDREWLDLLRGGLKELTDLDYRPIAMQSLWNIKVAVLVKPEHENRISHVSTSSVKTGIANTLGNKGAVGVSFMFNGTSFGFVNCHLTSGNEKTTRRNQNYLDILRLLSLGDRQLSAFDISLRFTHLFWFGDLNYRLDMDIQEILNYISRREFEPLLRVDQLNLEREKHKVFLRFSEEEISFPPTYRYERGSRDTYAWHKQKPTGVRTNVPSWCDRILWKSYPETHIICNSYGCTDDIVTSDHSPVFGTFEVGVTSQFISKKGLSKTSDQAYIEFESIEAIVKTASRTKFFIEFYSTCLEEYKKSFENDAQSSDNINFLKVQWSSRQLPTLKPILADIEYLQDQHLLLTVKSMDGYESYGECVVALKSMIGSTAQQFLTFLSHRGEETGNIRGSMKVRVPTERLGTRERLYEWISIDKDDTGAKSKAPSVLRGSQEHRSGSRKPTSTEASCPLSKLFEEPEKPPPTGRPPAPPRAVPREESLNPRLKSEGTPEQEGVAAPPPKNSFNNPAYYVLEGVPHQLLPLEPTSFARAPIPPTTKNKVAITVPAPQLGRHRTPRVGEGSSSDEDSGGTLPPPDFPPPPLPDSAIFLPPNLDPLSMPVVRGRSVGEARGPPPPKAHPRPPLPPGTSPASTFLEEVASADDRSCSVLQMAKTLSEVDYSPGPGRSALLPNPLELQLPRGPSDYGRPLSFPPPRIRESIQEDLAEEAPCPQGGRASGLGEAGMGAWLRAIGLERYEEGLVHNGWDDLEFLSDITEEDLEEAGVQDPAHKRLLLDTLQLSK

[2] = system: Mus musculus; assay: Toxicity in C57BL/6J mouse assessed as effect on glucose tolerance at 300 mg/kg, po bid for 13 days by glucose tolerance test; type: organism-based; set-up: dose 300 mg/kg, route oral; conditions: in vivo, 312 h
Outline: (§1)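 Male mice, 8 weeks old, dosed orally twice daily with 300 mg/kg in 0.5% methylcellulose, or vehicle, for 13 days (C57BL/6J) or 10 days (db/db). After a 6 h fast, glucose 2 g/kg given ip. Tail-vein blood sampled at set times and plasma glucose measured by glucometer. AUC calculated. Mean ± SE, n=5-8; ANOVA with Bonferroni test versus vehicle.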

[3] = system: Mus musculus; assay: Toxicity in C57BL/6J mouse assessed as fasting plasma glucose level at 300 mg/kg, po bid for 12 to 13 days measured on day 15 (reference value: 78 +/-6 mg/dl); type: organism-based; set-up: dose 300 mg/kg, route oral; conditions: in vivo
[4] = system: Mus musculus; assay: Antidiabetic activity in db/db mouse assessed as decrease in glucose area under curve at 300 mg/kg, po bid for 10 days by glucose tolerance test relative vehicle treated control; type: functional; conditions: 240 h; outline: as §1
[5] = system: Mus musculus; assay: Toxicity in db/db mouse assessed as liver weight at 300 mg/kg, po bid for 12 to 13 days measured on day 12 to 13 (reference value: 1.57 +/-0.04 gms); type: organism-based; set-up: dose 300 mg/kg, route oral; conditions: in vivo

SMILES | fold change (FC) [1] | Activity [2] | Activity [3] [mg/dL] | inhibition in vivo at 300 mg/kg [4] [%] | Activity [5] [g]
C[C@H](NC(=O)c1sccc1OCc1ccc(Cl)cc1)c1ccccc1 | 1.5 | Non-toxic | 87 | 14 | 1.8
O=C(Cc1c(F)cccc1F)Nc1cc(OCc2ccc(Cl)cc2)ccn1 | 2.2 | Non-toxic | 88 | 16 | 1.67
